Test results published in PubChem BioAssay AID540337 (Southern Research Specialized Biocontainment Screening …, 2011).
The source made the active and inactive calls.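 The calls were made as follows: active = at least 50% inhibition of virus-induced cell damage; inactive = the rest.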

Test system: HEp-2 RSV Long CPE inhibition, luminescence
Assay: RSV-induced cytopathic effect inhibitors, dose response, cell-based, synthesized compounds, set 12, CPE (AID 540337)
Outline: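 Assay system: HEp-2 cells infected with RSV strain Long; Schedule: 6 d at 37 °C; Detection: luminescent CPE read-out; Controls: uninfected cell-only wells and virus-infected wells without compound; Replication: triplicate.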

SMILES	IC50
COCCCNC(=O)c1ccc(Cn2c(=O)c3ccccc3n(CC3CCCCC3)c2=O)cc1	> 50 µM (inactive)
COCCCNC(=O)c1ccc(Cn2c(=O)c3ccccc3n(Cc3ccccn3)c2=O)cc1	> 50 µM (inactive)
COCCCNC(=O)c1ccc(Cn2c(=O)c3ccccc3n(Cc3ccc(C)cc3)c2=O)cc1	2.5 µM
COCCCNC(=O)c1ccc(Cn2c(=O)c3ccccc3n(CCc3ccc(C(F)(F)F)cc3)c2=O)cc1	> 50 µM (inactive)

Other lines, results leading:

IC50	SMILES
> 50 µM (inactive)	COCCCNC(=O)c1ccc(Cn2c(=O)c3ccccc3n(CCc3ccc(Br)cc3)c2=O)cc1
> 50 µM (inactive)	COCCCNC(=O)c1ccc(Cn2c(=O)c3ccccc3n(Cc3cccnc3)c2=O)cc1
> 50 µM (inactive)	COCCCNC(=O)c1ccc(Cn2c(=O)c3ccccc3n(CCc3ccc(C)cc3)c2=O)cc1
